Test results taken from ChEMBL document CHEMBL1129336, “Ryanodine action at calcium release channels. 2. relation to substituents of the cyclohexane ring” (J Med Chem, 1996).

How the values were obtained:
[1] = target: Ryanodine receptor 1 (Oryctolagus cuniculus) (UniProt P11716); assay: Displacement of [3H]ryanodine from ryanodine receptor(ryr) of rabbit skeletal muscle
Outline: (§1)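 Radioligand displacement assays of [3H]ryanodine binding at the ryanodine receptor, one each on rabbit skeletal muscle, mouse brain and canine ventricle preparations. Values are means of three to five experiments, each run in duplicate; standard error is reported as percent of the mean.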

Ryanodine receptor 2 = target: T1, Ryanodine receptor 2 (Canis lupus familiaris, UniProt Q8WN72); assay: Binding affinity towards ryanodine receptor in canine ventrical preparation
T1 sequence (Q8WN72 whole entry): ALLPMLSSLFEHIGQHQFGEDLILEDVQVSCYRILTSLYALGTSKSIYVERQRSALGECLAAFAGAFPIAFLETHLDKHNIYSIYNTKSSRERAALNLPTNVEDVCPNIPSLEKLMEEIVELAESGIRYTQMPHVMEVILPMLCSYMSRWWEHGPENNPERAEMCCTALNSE
Outline: (§2)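 Ryanodine receptor binding assays on tissue preparations. Values are means of three to five experiments, each run in duplicate. Results are reported as Ki for the cardiac ventricle preparation.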

[2] = Inhibition of contraction on electrical stimulation of cardiac muscle using rat right ventricular muscle strips; type: functional, Muscle tissue
Outline: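 Physiological function test on intact rat ventricular muscle strips, in which the read-out depends on both tissue penetration and receptor potency. Values are expressed as IC50 from three to five experiments; standard error is reported as percent of the mean.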

[3] = target: T2, Ryanodine receptor 2 (Canis lupus familiaris) (UniProt Q8WN72); assay: Displacement of [3H]ryanodine binding to ryanodine receptor(ryr) in canine left ventricular membranes; type: cell membranes; outline: as §1
T2 sequence (whole entry): T1 sequence (Q8WN72 whole entry)

[4] = Inhibition of the contraction on electrical stimulation of cardiac muscle using rat right ventricular muscle strips; type: functional, tissue-based; settings: Muscle tissue
Outline: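 Contractility test on intact rat ventricular muscle strips. The read-out reflects both tissue penetration and receptor action. Values are means of three to five experiments, expressed as IC50.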

[5] = target: Ryanodine receptor 2 (Mus musculus) (UniProt E9Q401); assay: Displacement of [3H]ryanodine from ryanodine receptor(ryr) of Mouse brain
[6] = Inhibitory activity against ryanodine receptor in rabbit muscle; type: functional, Oryctolagus cuniculus; outline: as §2
[7] = Inhibitory activity against ryanodine receptor in Mouse brain; type: functional, tissue-based

Sequence of Ryanodine receptor 1 (Oryctolagus cuniculus) (P11716 whole entry): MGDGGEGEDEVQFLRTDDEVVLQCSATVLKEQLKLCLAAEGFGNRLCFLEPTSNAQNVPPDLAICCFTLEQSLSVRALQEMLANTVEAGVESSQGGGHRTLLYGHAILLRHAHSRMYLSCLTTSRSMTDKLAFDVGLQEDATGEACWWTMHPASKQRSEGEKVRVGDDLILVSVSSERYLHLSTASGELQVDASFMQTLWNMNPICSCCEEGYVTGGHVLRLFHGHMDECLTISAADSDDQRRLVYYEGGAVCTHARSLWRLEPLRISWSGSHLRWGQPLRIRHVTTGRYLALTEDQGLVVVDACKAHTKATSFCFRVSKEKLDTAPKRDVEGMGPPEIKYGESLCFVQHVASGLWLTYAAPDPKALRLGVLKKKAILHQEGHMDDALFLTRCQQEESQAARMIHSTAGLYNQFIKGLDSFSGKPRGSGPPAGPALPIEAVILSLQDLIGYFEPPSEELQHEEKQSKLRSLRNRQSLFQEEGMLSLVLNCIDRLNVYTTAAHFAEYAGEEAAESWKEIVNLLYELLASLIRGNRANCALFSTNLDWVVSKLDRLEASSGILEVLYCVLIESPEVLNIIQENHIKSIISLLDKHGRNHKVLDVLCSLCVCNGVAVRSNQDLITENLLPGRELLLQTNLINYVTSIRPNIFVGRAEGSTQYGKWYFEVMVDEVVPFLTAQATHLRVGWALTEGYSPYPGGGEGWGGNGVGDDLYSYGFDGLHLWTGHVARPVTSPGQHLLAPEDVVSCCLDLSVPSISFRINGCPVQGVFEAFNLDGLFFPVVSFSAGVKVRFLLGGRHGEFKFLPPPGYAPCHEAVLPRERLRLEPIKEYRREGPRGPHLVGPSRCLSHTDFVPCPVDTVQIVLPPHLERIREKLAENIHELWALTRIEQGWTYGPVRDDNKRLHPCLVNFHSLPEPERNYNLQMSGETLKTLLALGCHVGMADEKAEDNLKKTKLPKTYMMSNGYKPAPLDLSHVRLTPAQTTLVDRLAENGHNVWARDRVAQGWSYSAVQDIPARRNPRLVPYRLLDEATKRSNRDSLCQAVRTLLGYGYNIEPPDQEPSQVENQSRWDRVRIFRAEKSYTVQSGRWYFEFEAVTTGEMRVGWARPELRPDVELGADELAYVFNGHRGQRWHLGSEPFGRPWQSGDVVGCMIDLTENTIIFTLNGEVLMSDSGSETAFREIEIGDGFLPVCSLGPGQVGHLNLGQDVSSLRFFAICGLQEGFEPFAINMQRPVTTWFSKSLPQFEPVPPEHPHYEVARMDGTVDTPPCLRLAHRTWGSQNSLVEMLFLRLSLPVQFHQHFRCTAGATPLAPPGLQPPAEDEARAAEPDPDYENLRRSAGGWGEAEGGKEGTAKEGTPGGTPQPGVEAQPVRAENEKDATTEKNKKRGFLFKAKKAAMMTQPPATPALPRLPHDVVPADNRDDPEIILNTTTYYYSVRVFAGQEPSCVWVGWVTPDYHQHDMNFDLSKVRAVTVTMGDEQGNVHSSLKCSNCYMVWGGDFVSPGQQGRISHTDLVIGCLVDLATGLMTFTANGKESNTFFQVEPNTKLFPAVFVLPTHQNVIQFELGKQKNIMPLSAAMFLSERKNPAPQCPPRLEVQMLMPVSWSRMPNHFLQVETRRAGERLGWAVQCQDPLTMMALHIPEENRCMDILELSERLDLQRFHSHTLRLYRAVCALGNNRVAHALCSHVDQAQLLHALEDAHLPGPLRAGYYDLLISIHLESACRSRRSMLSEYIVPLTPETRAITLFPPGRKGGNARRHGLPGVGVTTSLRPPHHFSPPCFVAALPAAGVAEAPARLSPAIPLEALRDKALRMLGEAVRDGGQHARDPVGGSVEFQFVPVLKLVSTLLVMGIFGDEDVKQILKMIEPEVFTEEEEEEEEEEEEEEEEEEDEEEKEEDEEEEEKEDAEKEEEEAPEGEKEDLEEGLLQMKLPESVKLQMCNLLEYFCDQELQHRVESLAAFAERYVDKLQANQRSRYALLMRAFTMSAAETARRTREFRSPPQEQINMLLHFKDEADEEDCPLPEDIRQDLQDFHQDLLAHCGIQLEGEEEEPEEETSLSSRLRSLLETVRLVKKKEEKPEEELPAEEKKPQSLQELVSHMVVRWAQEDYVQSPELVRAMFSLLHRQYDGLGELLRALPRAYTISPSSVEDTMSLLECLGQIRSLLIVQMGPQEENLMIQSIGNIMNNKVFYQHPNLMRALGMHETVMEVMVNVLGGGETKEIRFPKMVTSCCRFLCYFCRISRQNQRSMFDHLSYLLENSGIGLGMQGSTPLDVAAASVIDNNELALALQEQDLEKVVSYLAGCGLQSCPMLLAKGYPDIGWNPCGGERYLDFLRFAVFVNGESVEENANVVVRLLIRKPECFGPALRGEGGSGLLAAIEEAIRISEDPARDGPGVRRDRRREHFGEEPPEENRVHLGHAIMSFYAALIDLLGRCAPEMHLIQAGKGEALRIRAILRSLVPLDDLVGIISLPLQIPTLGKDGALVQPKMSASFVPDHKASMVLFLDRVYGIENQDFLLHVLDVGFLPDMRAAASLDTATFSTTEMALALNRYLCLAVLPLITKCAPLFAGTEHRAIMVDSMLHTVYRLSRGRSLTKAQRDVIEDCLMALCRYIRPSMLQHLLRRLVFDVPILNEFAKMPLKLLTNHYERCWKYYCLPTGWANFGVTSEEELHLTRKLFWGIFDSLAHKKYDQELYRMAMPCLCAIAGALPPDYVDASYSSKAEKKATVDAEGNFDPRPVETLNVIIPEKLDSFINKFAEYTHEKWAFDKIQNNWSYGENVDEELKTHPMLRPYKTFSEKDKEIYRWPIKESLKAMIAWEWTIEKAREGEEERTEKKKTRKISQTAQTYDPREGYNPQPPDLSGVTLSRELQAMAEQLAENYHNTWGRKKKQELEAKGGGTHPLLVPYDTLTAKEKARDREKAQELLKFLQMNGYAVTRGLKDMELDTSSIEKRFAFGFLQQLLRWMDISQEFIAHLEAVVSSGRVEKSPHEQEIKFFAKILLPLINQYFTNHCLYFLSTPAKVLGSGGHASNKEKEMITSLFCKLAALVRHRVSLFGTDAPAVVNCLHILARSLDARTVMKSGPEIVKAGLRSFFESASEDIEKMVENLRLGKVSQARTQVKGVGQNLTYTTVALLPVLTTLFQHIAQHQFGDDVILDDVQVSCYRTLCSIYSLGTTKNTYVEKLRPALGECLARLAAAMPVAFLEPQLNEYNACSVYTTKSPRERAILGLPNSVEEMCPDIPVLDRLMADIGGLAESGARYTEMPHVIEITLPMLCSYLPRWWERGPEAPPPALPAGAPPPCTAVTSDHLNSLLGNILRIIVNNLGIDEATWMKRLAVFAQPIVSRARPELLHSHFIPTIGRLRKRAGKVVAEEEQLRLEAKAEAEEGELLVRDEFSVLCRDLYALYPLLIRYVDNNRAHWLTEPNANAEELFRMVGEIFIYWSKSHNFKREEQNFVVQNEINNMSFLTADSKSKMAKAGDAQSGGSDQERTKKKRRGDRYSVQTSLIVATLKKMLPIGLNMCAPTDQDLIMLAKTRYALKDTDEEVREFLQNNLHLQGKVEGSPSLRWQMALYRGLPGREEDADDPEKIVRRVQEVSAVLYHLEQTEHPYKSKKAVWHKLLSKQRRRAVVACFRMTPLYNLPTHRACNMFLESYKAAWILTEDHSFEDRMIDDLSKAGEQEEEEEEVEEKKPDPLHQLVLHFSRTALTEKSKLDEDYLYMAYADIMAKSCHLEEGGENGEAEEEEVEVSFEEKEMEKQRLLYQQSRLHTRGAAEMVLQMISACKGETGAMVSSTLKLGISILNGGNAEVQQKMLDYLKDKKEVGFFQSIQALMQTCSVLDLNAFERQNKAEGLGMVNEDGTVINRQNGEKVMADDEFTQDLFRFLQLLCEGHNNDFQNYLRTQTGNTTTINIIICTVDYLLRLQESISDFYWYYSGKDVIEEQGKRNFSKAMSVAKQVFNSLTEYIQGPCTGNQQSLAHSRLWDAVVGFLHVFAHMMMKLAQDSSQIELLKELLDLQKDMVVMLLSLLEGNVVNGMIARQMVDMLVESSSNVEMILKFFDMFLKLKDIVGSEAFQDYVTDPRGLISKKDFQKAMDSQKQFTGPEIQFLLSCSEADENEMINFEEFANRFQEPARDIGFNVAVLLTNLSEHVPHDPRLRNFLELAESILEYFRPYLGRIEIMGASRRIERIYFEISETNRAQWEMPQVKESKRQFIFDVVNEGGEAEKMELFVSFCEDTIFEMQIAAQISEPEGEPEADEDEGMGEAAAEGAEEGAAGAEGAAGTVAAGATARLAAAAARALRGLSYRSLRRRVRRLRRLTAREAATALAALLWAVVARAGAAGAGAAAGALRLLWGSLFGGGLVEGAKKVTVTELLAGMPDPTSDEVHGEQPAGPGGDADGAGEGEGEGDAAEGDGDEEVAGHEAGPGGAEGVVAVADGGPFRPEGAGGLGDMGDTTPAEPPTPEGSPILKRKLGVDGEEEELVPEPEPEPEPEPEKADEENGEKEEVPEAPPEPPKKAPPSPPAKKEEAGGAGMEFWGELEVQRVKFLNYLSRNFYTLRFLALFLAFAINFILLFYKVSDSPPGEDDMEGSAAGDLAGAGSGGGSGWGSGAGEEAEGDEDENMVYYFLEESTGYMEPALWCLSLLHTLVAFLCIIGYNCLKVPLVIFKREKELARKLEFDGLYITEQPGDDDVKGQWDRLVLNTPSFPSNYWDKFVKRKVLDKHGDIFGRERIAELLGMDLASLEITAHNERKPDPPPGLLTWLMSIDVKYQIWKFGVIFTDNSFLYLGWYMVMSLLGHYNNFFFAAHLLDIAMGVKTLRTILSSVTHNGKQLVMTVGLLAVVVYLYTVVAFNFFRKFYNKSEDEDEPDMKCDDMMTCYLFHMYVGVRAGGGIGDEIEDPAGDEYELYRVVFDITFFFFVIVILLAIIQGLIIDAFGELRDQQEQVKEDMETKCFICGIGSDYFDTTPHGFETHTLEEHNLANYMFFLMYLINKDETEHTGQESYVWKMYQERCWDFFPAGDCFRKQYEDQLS

Row | Compound | Relative activity [1] | Relative activity [2] | Relative activity [3] | further results
1 | C=C1CCC2(O)C3(C)CC4(O)OC2(C1OC(=O)c1ccccc1)C1(O)C3(O)C(OC(=O)c2ccc[nH]2)C(O)(C(C)C)C41C (stereo not given) | 3.9 |  |  | 
2 | CC(C)[C@@]1(O)[C@@H](OC(=O)c2ccc[nH]2)[C@@]2(O)[C@@]3(C)C[C@]4(O)O[C@@]5([C@H](O)[C@@H](C)CC[C@]35O)[C@@]2(O)[C@@]14C [RYANODINE] |  |  |  | Ki (Ryanodine receptor 2): 1.8 nM
3 | CC(C)C1(O)C(OC(=O)c2ccc[nH]2)C2(O)C3(C)CC4(O)OC5(CC(O)CCC35O)C2(O)C41C (stereo not given) | 0.2 | 28 | 0.42 | 
4 | CC1CCC2(O)C3(C)CC4(O)OC2(C1N)C1(O)C3(O)C(OC(=O)c2ccc[nH]2)C(O)(C(C)C)C41C (stereo not given) | 68 |  |  | 
5 | CC1=CCC2(O)C3(C)CC4(O)OC2(C1O)C1(O)C3(O)C(OC(=O)c2ccc[nH]2)C(O)(C(C)C)C41C (stereo not given) | 26 | 11 |  | 
6 | CO/N=C1\C(C)CCC2(O)C3(C)CC4(O)OC12C1(O)C3(O)C(OC(=O)c2ccc[nH]2)C(O)(C(C)C)C41C (stereo not given) | 13 | 34 | 17 | 
7 | CC1CCC2(O)C3(C)CC4(O)OC2(C1O)C1(O)C3(O)C(OC(=O)c2ccc[nH]2)C(O)(C(C)C)C41C (stereo not given) | 97 | 34 |  | 
8 | CC(C)C1(O)C(OC(=O)c2ccc[nH]2)C2(O)C3(C)CC4(O)OC5(CCCCC35O)C2(O)C41C (stereo not given) | 6.5 |  |  | 
9 | CC(C)[C@@]1(O)[C@@H](OC(=O)c2cc[nH]c2)[C@@]2(O)[C@]3(C)C[C@@]4(O)O[C@@]5([C@H](O)[C@@H](C)CC[C@]35O)[C@@]2(O)[C@@]41C [RYANODINE] | 100 |  |  | IC50 [4]: 34 nM; Relative activity [5]: 100; IC50 [6]: 3.5 nM; IC50 [7]: 3.3 nM
10 | CONC1C(C)CCC2(O)C3(C)CC4(O)OC12C1(O)C3(O)C(OC(=O)c2ccc[nH]2)C(O)(C(C)C)C41C (stereo not given) | 68 | 31 | 36 | 
11 | CC1CCC2(O)C3(C)CC4(O)OC2(NC1=O)C1(O)C3(O)C(OC(=O)c2ccc[nH]2)C(O)(C(C)C)C41C (stereo not given) | 42 | 11 | 7.4 | 
